# Yeast lifespan up: yeast lifespan extension. AID 775. inhibition of the nicotinamide effect, % at 10 µM. S. cerevisiae growth with nicotinamide, OD615; deaD strain in restrictive glucose medium. hit rate 0.68% among 130,000;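 active = inhibition above a set limit, placed 3 SD over the median of all compounds, cut at about 26% in these data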;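 note: 0% = nicotinamide-treated wells and 100% = cells grown without nicotinamide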
#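 Assay system: DeaD-strain S. cerevisiae. Medium: CSMM-D glucose medium, restrictive. Reagent: nicotinamide, 1.5 mM, co-present with compound. Compound: 10 µM single point, 0.25% DMSO. Schedule: culture preincubation 4 h, compound exposure 48 h, both 30 °C. Detection: absorbance at 615 nm.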
# INS promoter inh: TRM-6 insulin promoter activity inhibition. TRM-6 cells, insulin promoter-eGFP reporter, imaging; reporter expression induced with tamoxifen. hit rate 0.9% among 130,000. inhibition, % at 2 µM;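 active = inhibition above the mean plus 3 SD, with well images judged a real hit on visual review, cut at about 60% in these data, passing the limit was not always enough; inconclusive = inhibition over the cutoff but images rejected on review; inactive = inhibition not above the cutoff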
# RAM inhibit: blocks the yeast RAM network | S. cerevisiae dse1pr::URA3 reporter, 5-FOA growth OD615, 2 d; analog-sensitive cbk1-as2 kinase mutant strain | inhibition, % at 50 µM | hit rate 1.8% among 190,000;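 active = inhibition above a set limit, 3 SD over mean compound inhibition, cut at about 8.4% in these data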;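 note: 0% = DMSO-only wells with no growth and 100% = 10 µM 1-NA-PP1 full growth; inhibition rescues growth on 5-FOA so higher OD means more RAM inhibition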
# Yeast growth inh: reduces growth of yeast BB579 in restrictive medium; hit rate 0.51% among 140,000; AID 804; inhibition, % at 10 µM; S. cerevisiae BB579 growth, OD615, 48 h;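 active = inhibition above a set limit, 3 SD over the mean compound inhibition, cut at about 44% in these data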
#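 System: Saccharomyces cerevisiae DeaD strain BB579, replicative lifespan model yeast | Buffer or medium: Restrictive glucose-based CSMM-D medium | Times: 4 h preincubation and 48 h exposure at 30 °C | Detection: OD615 turbidity measurement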
# Ins promoter up: MIN6 insulin promoter up-regulation. MIN6 insulin promoter-GFP reporter, high-content imaging; hits give high values. z-score at 5 µM. hit rate 0.3% among 190,000. AID 1625;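 active = z-score above 3 at 5 µM with at least 500 cells counted in the well; inconclusive = wells under 500 cells, flagged as cytotoxic or low count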
# Starred values were filed as active, the others as inactive; ? = inconclusive; nt = not tested or not shown. A selection: hits, their analogues and other compounds. The true share with any hit is near 3%.
SMILES,Yeast lifespan up,INS promoter inh,RAM inhibit,Yeast growth inh,Ins promoter up
O=C1NC(=S)NC(=O)C1=Cc1cccn1-c1ccc(O)cc1,nt,60.0,7.7,nt,0.17
CCCCn1c(NC(=O)c2ccco2)c(C(=O)OCC)c2nc3ccccc3nc21,-16.8,nt,4.0,-31.5,-0.19
NCCc1c[nH]c2ccccc12,-1.9,-4.5,0.5,-12.0,0.53
CC(C)(C)C(O)C(Oc1ccc(Cl)cc1)n1cncn1 (stereo not given),-20.8,43.2,-0.9,90.8*,0.94
C[C@]12CC[C@@H](O)C[C@@H]1CC[C@@H]1[C@@H]2CC[C@]2(C)[C@@H](O)CC[C@@H]12,28.8*,9.5,4.0,-45.1,nt
CC1=C(C(=O)N2CCC3(CC2)OCCO3)C2(CCC(C)CC2)OC1=O (stereo not given),-8.8,72.8*,0.0,-15.5,0.17
Fc1ccc(C2=CCN(C(c3ccc(Cl)cc3)c3nnnn3Cc3ccccc3)CC2)cc1 (stereo not given),6.8,nt,6.7,-45.3,-0.7
c1ccc2c(N3CCNCC3)nsc2c1,nt,nt,0.9,nt,3.06*
O=C(c1ccc2c(c1)OCO2)C1CCCN(CC2CCCCC2)C1 (stereo not given),nt,nt,1.0,nt,-1.04
CCOC(=O)c1c(-n2c(C)cc(C=C3C(=O)NC(=S)NC3=O)c2C)sc2c1CCCC2,38.6,11.1,11.0*,-70.5,-0.03
O=[N+]([O-])[N-][n+]1cnn(Cc2ccccc2)c1,nt,15.0,0.0,nt,-0.16
CN(C)C(=O)Oc1ccc(-c2cn3cc(Cl)ccc3n2)cc1,-6.3,nt,3.0,-28.2,0.06
Cc1ccc(/C=C2/C(=O)NC(=O)N(CCc3ccc(F)cc3)C2=O)o1,32.4*,0.0,3.4,-19.0,-0.19
CCN(CC)c1ccc(/C=C/[N+](=O)[O-])cc1,nt,0.0,1.1,nt,0.4
CCC(CC)C(=O)NC1CCSC1=O (stereo not given),-14.6,10.8,-0.1,-44.5,0.65
CC[N+](CC)(CC)CC,nt,nt,nt,nt,1.23
O=C(c1ccccc1F)c1cn(Cc2ccccc2)c2ccccc12,-10.4,16.7,11.1*,-29.6,-0.46
CN1CCC2(CC1)C(C#N)=C(N)NC(S)=C2C#N,40.0*,nt,2.9,-12.9,0.39
COC(=O)C(O)(c1ccc(NC(=S)NC(=O)c2ccc(Cl)cc2Cl)c(C)c1)C(F)(F)F (stereo not given),0.3,-31.4,9.3*,23.4,-0.18
O=c1[nH]c(=S)n(C2CC2)c(O)c1C=NCCc1ccccc1,nt,nt,nt,nt,0.38
Oc1ccccc1/C=N/NP(=S)(c1ccccc1)c1ccccc1,nt,nt,8.6*,nt,1.38
COCCCN1CCN(c2nnc3n2-c2sc(Br)cc2C(c2ccccc2Cl)=NC3)CC1,50.4*,-75.7,0.5,-25.7,nt
CC(=O)c1ccc2c(c1)C1C(Cl)C(Sc3ccccc3[N+](=O)[O-])CC1C(C(=O)O)N2 (stereo not given),-0.4,-22.2,10.8*,-1.3,0
O=C1/C(=C\c2ccc([N+](=O)[O-])cc2)N2CCC1CC2,35.4*,40.0,0.8,-41.4,0.61
COc1cc(CNCCc2ccc3c(c2)OCO3)cc(OC)c1OC,nt,-53.9,1.2,nt,-0.09
SMILES,Yeast lifespan up,INS promoter inh,RAM inhibit,Yeast growth inh,Ins promoter up
COc1cc(/C=C/[N+](=O)[O-])ccc1O,34.5*,4.8,-0.8,24.6,0.25
O=C1NC(=O)N(CCC2=CCCCC2)C(=O)/C1=C\c1cccs1,62.5*,26.9,4.8,1.9,0.61
O=C(N/N=C/c1c(O)n(CCc2ccccc2)c(=O)[nH]c1=O)c1ccncc1,0.8,nt,3.9,-38.7,-0.31
C[C@H]1CC[C@@]2(C)[C@@H](CC[C@@H]3[C@@H]2CC[C@]2(C)[C@@H](O)CC[C@@H]32)C1,nt,nt,nt,nt,-0.13
COc1ccc(N2C(=O)/C(=C/c3cccs3)C(=O)NC2=S)cc1,nt,nt,nt,nt,-0.93
CCCCn1c(=O)c(C(=O)Nc2cnccn2)c(O)c2ccccc21,79.7*,-27.3,-0.5,-35.8,0.23
CN(C)C(Cc1ccccc1)C(=O)c1cccs1 (stereo not given),nt,nt,1.0,nt,-0.18
O=C(c1ccc(Cl)cc1)C1CCCN(C2CCSCC2)C1 (stereo not given),nt,nt,0.4,nt,nt
Cc1ccc(OCC(=O)Nc2ccc(Cl)cc2C(=O)c2ccccc2)cc1,-0.7,33.3,9.4*,-11.2,-0.02
Cc1cc(C)c2c(c1)-c1cc(C)nn1C(c1cccnc1)N2 (stereo not given),nt,nt,-0.6,nt,0.15
CN(C)C=C1C(=O)N(C2CCCCC2)C(=O)N(C2CCCCC2)C1=O,39.2*,nt,0.7,-33.4,0.38
O=C1/C(=C/c2ccc3c(c2)OCO3)N2CCC1CC2,1.8,nt,2.0,-38.9,0
Cc1ccc(/C=C2\C(=O)NC(=S)N(c3ccccc3F)C2=O)s1,41.0*,nt,1.5,54.6*,0.5
COc1ccc(/C=C2/C(=O)NC(=S)N(C3CC3)C2=O)cc1CN1C(=O)c2ccccc2C1=O,0.4,nt,-0.8,-19.9,-0.98
CC(Cc1cccs1)NCc1ccccc1 (stereo not given),nt,nt,1.9,nt,0.31
COc1ccccc1Cn1c(SCC(=O)C(C)(C)C)nc2cc(C(=O)N3CCC4(CC3)OCCO4)ccc2c1=O,nt,0.0,11.2*,nt,-0.38
CC(C)(C)C(=O)NC1CCSC1=O (stereo not given),nt,nt,1.6,nt,0.03
Oc1c(Br)cc(Br)cc1Oc1ccc(Br)cc1Br,-5.3,-35.0,7.1,83.3*,0.26
Cc1c(C(c2ccc(Br)cc2)c2c(O)c3ccccc3oc2=O)c(=O)n(-c2ccccc2)n1C (stereo not given),nt,46.7,10.3*,nt,-0.12
O=C(Nc1ccc(F)cc1F)c1cccnc1Oc1cccc(C(F)(F)F)c1,35.8*,-64.9,7.2,-42.9,nt
COc1ccc([N+](=O)[O-])cc1N=Cc1c(O)n(CCc2ccccc2)c(=O)n(C(C)C)c1=O,-1.7,21.4,11.2*,-36.3,0.47
Nc1cc2nc3ccccc3nc2cc1N,nt,nt,nt,nt,3.68*
Cc1cc(/C=C2\C(=O)NC(=O)N(c3ccc(Br)cc3)C2=O)c(C)n1C,nt,nt,10.7*,nt,0.4
COc1ccc(CC(=O)N2CCN(C)CC2)cc1,-22.0,-5.9,1.3,-6.2,3.53*
Cc1ccnc(-n2c(C)cc(C=C3C(=O)N(C)C(=S)N(C)C3=O)c2C)c1,29.6*,nt,1.1,-28.5,0
SMILES,Yeast lifespan up,INS promoter inh,RAM inhibit,Yeast growth inh,Ins promoter up
CN1CCN(c2nc(N(C)C)oc(=O)c2C#N)CC1,-5.7,-46.7,0.1,23.9,0.17
CCOc1ccc2nc(N=Nc3c(O)[nH]c(=O)[nH]c3=O)sc2c1,nt,nt,nt,nt,0.05
Fc1ccc(Cn2nnnc2C(c2ccc(Cl)cc2)N2CC=C(c3ccc(F)cc3)CC2)cc1 (stereo not given),1.1,-10.8,10.2*,-5.0,-0.08
Cc1ccc(/C=C2\C(=O)NC(=S)N(c3ccc(F)cc3)C2=O)s1,nt,-60.0,4.0,nt,nt
C=CCN1C(=O)/C(=C/c2cccs2)C(=O)NC1=S,-8.0,nt,-0.4,75.3*,-0.12
Cc1ccc(N2CCN(CCc3ccccc3)CC2)cc1,-4.6,-13.9,1.3,-37.9,0.32
Clc1ccccc1CN1CCN(c2ccccc2)CC1,-14.8,-45.2,0.1,-20.5,nt

# Screening results from PubChem.
